Measurements published in ChEMBL document CHEMBL4007396, “New diphenylmethane derivatives as peroxisome proliferator-activated receptor alpha/gamma dual agonists endowed with anti-proliferative effects and mitochondrial activity” (Eur J Med Chem, 2017).
The source made the active and inactive calls. The rule behind the calls is not given here.

Tests used:
[1] = target: T1, Bile acid receptor (Homo sapiens) (UniProt Q96RI1); experiment: Agonist activity at GAL4-fused human FXR LBD expressed in human HepG2 cells up to 2 uM after 20 hrs by luciferase reporter gene assay; type: cell-based
T1 sequence (whole entry): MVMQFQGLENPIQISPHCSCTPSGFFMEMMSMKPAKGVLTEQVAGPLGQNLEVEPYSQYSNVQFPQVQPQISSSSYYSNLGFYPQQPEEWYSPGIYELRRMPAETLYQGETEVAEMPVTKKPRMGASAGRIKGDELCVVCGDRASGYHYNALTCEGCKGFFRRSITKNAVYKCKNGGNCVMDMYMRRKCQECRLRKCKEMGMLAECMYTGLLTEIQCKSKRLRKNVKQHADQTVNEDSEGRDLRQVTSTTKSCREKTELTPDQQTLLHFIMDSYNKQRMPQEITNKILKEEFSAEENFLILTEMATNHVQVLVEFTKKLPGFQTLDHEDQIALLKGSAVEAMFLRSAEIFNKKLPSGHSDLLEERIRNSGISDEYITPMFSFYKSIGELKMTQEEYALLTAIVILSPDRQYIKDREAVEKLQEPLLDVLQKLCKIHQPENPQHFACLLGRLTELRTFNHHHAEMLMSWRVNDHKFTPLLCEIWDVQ
Method in brief: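 HepG2 in MEM/10% FBS, calcium-phosphate co-transfection 24 h after seeding with GAL4-FXR-LBD (30 ng), pGAL5TKpGL3 luciferase reporter (100 ng) and pCMVβgal (250 ng); 4 h later, 20 h ligand exposure in triplicate. Luciferase normalized to β-galactosidase (ONPG); efficacy as % of maximal fold induction of chenodeoxycholic acid reference; tested up to 2 μM.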

HepG2 = experiment: Cytotoxicity against human HepG2 cells at >2 uM; type: cell-based
[2] = target: T2, Peroxisome proliferator-activated receptor alpha (Homo sapiens, UniProt Q07869); experiment: Transactivation of GAL4-fused human PPARalpa LBD expressed in human HepG2 cells after 20 hrs by luciferase reporter gene assay; type: cell-based
T2 sequence (Q07869 whole entry): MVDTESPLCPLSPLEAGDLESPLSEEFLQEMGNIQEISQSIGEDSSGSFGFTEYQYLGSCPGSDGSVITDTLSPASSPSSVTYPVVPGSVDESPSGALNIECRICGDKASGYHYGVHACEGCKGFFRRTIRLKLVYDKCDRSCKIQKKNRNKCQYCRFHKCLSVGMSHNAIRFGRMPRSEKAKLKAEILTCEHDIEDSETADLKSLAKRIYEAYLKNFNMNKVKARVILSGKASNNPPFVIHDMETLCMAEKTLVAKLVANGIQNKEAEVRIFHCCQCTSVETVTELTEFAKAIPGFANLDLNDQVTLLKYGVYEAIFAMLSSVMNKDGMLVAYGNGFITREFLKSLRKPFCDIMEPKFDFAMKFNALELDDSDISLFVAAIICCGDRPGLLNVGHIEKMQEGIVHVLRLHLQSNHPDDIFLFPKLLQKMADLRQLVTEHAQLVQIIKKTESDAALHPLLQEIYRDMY

[3] = target: T3, Peroxisome proliferator-activated receptor gamma (Homo sapiens, UniProt P37231); experiment: Transactivation of GAL4-fused human PPARgamma LBD expressed in human HepG2 cells after 20 hrs by luciferase reporter gene assay; type: cell-based
T3 sequence (P37231 whole entry): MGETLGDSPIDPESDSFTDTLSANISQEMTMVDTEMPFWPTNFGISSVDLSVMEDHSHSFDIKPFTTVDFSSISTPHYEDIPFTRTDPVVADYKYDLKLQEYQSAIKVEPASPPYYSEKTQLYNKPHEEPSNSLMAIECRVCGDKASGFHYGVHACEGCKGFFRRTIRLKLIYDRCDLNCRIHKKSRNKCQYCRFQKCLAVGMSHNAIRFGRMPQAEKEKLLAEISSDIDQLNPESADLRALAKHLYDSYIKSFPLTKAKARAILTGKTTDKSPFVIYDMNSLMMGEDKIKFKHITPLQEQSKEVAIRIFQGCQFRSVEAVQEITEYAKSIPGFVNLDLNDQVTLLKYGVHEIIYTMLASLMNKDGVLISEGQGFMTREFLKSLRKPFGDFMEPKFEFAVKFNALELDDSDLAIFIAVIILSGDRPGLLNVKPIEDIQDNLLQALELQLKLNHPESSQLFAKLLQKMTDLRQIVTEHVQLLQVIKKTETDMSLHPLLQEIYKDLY

[4] = target: T4, Peroxisome proliferator-activated receptor delta (Homo sapiens, UniProt Q03181); experiment: Transactivation of GAL4-fused human PPARdelta LBD expressed in human HepG2 cells after 20 hrs by luciferase reporter gene assay; type: cell-based
T4 sequence (Q03181 whole entry): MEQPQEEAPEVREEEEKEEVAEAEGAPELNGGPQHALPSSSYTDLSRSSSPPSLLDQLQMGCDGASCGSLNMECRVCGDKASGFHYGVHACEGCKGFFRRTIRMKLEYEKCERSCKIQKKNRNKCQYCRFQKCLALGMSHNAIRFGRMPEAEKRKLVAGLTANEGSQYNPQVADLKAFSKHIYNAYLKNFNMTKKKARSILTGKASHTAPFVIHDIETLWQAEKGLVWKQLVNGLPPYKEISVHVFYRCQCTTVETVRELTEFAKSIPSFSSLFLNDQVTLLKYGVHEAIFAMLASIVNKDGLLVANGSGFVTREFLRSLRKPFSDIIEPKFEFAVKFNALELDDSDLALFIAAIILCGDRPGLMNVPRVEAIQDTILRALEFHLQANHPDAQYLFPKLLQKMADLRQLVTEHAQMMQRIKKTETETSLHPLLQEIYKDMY
Method in brief: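 HepG2 cells seeded 10⁵/well, transfected after 24 h by calcium phosphate with GAL4-PPARδ-LBD (30 ng), pGAL5TKpGL3 luciferase reporter (100 ng) and pCMVβgal (250 ng); 4 h later treated 20 h in triplicate with ligands up to 2 μM. Luciferase in cell extracts normalised to β-galactosidase (ONPG); efficacy as % of maximal fold induction of reference agonist L-165,041; experiments repeated at least twice.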

[5] = target: T2, Peroxisome proliferator-activated receptor alpha; experiment: Binding affinity to PPARalpha (unknown origin) assessed as thermodynamic dissociation constant by SPR assay
[6] = target: T3, Peroxisome proliferator-activated receptor gamma; experiment: Binding affinity to PPARgamma (unknown origin) assessed as thermodynamic dissociation constant by SPR assay
[7] = target: T4, Peroxisome proliferator-activated receptor delta; experiment: Binding affinity to PPARdelta (unknown origin) assessed as thermodynamic dissociation constant by SPR assay; details: read-out: Kd
[8] = target: T2, Peroxisome proliferator-activated receptor alpha; experiment: Binding affinity to PPARalpha (unknown origin) assessed as kinetic dissociation constant by SPR assay
[9] = target: T3, Peroxisome proliferator-activated receptor gamma; experiment: Binding affinity to PPARgamma (unknown origin) assessed as kinetic dissociation constant by SPR assay
[10] = target: T4, Peroxisome proliferator-activated receptor delta; experiment: Binding affinity to PPARdelta (unknown origin) assessed as kinetic dissociation constant by SPR assay
[11] = target: T5, Peroxisome proliferator-activated receptor alpha (Homo sapiens) (UniProt Q07869); experiment: Agonist activity at PPARalpha in human HepG2 cells assessed as increase in CPT1 mRNA level at 1 uM after 24 hrs by RT-PCR method; type: cell-based
T5 sequence (whole entry): T2 sequence (Q07869 whole entry)
Method in brief: (§1)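 Serum-free HepG2 exposed 24 h to 1 μM test agent (Wy-14,643 reference at 50 μM). RNA extracted from 1x10⁶ cells; TaqMan real-time RT-PCR for CAC, CPT1 or PPARα, normalized to β-actin. Mean ± SD of three independent duplicate experiments; one-way ANOVA with Bonferroni test.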

[12] = target: T5, Peroxisome proliferator-activated receptor alpha (Homo sapiens); experiment: Agonist activity at PPARalpha assessed as induction of positive regulatory loop based receptor transcriptional activation by measuring upregulation of PPARalpha mRNA level in human HepG2 cells at 1 uM after 24 hrs by RT-PCR method; type: cell-based; method in brief: as §1
HT-29 = experiment: Growth inhibition of human HT-29 cells assessed as cell vitality up to 10 uM up to 72 hrs by hemocytometry relative to control; type: functional; set-up: scale not given: the % may be the effect or the level left
Method in brief: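 Exponentially growing HT-29 colon adenocarcinoma cells (D-MEM, 10% FBS, 37 °C, 5% CO2) exposed to vehicle (DMSO, final <0.1%) or 1, 5 and 10 μM compound in 10% FBS medium for 24, 48 and 72 hs; cells washed, trypsinized and counted by Bürker hemocytometer, three counts per well. Viability relative to vehicle; mean ± SD of three independent experiments in duplicate.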

[13] = target: T6, Peroxisome proliferator-activated receptor gamma (Homo sapiens) (UniProt P37231); experiment: Agonist activity at PPARgamma in human HT-29 cells assessed as upregulation of p21waf1/cip1 protein expression at 10 uM after 48 hrs by Western blot method; type: cell-based
T6 sequence (whole entry): T3 sequence (P37231 whole entry)
Method in brief: (§2)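 HT-29 or HEK293T cells in DMEM/10% FBS treated 48 h with 10 μM compound (DMSO vehicle, final below 0.1%). RIPA lysates (with protease inhibitors), 80 μg protein per lane immunoblotted for p21waf1/cip1 with β-actin loading control; densitometric p21/β-actin ratio, mean ± SD of at least three independent experiments.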

HEK-293T = experiment: Effect on p21waf1/cip1 protein expression in HEK293T cells at 10 uM after 48 hrs by Western blot method; type: cell-based; details: human; method in brief: as §2
[14] = target: T6, Peroxisome proliferator-activated receptor gamma (Homo sapiens); experiment: Agonist activity at PPARgamma in human HT-29 cells harboring APC mutant assessed as inhibition of Wnt/beta-catenin signaling pathway by measuring decrease in c-Myc level at 10 uM treated for 24 hrs by Western blot method; type: cell-based
Method in brief: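 RIPA lysates, 80 μg protein immunoblotted for c-Myc with β-actin loading control; c-Myc/β-actin densitometry, mean ± SD of at least three independent experiments.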

[15] = target: T5, Peroxisome proliferator-activated receptor alpha (Homo sapiens); experiment: Agonist activity at PPARalpha in human HepG2 cells assessed as increase in CAC mRNA level at 1 uM after 24 hrs by RT-PCR method; type: cell-based; method in brief: as §1
[16] = target: T5, Peroxisome proliferator-activated receptor alpha (Homo sapiens); experiment: Agonist activity at PPARalpha in human HepG2 cells assessed as increase in CAC protein expression level at 1 uM after 48 hrs by Western blot method; type: cell-based
Method in brief: (§3)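 HepG2 serum-depleted 24 h, then treated 48 h with 1 μM compound (Wy-14,643 at 50 μM as reference). Nitrocellulose immunoblots probed for CAC, CPT1 or PPARα with β-actin loading control, chemiluminescent detection; band densitometry expressed as fold change versus untreated cells; three independent experiments.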

[17] = target: T5, Peroxisome proliferator-activated receptor alpha (Homo sapiens); experiment: Agonist activity at PPARalpha in human HepG2 cells assessed as increase in CPT1 protein expression level at 1 uM after 48 hrs by Western blot method; type: cell-based; method in brief: as §3
[18] = target: T5, Peroxisome proliferator-activated receptor alpha (Homo sapiens); experiment: Agonist activity at PPARalpha assessed as induction of positive regulatory loop based receptor transcriptional activation by measuring upregulation of PPARalpha protein expression level in human HepG2 cells at 1 uM after 48 hrs by Western blot method; type: cell-based; method in brief: as §3
[19] = target: T5, Peroxisome proliferator-activated receptor alpha (Homo sapiens); experiment: Agonist activity at PPARalpha in human HepG2 cells assessed as increase in mitochondrial mass at 1 uM by CellLight Mitochondria-GFP staining based fluorescent microscopic method relative to control; type: cell-based
Method in brief: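 Serum-free HepG2 at 60% confluence transduced with Mitochondria-GFP BacMam 2.0 (50 particles/cell) and given 1 μM compound or 50 μM Wy-14,643 for 24 h. Imaged at 20x with GFP filters (ex 485/em 535 nm); separately, SDS/Tris pH 7.5 lysates read at ex 475, em 500-550 nm. Mean ± SD of three experiments, ANOVA/Bonferroni.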

CC(Oc1ccc(Cc2ccc(OCc3coc(-c4ccccc4)n3)cc2)cc1)C(=O)O (configuration not stated)
Activity [1]: inactive
Activity (HepG2): Toxic
EC50 [2]: 39 nM
EC50 [3]: 290 nM

CCC(CC)(c1ccc(OCc2coc(-c3c(Cl)cccc3Cl)n2)cc1)c1ccc(OC(C)C(=O)O)cc1 (configuration not stated)
Activity [1]: inactive
Activity (HepG2): Toxic

CCCc1c(OCCCOc2ccc(OCC(=O)O)cc2)ccc(C(C)=O)c1O
EC50 [4]: 20 nM
Kd [5]: Not Active
Kd [6]: Not Active
Kd [7]: 76.4 nM
Kd [8]: Not Active
Kd [9]: Not Active
Kd [10]: 0.43 s⁻¹

CCC(CC)(c1ccc(OCc2nc(-c3c(Cl)cccc3Cl)oc2C)cc1)c1ccc(OC(C)C(=O)O)cc1 (configuration not stated)
Activity [1]: inactive
Activity (HepG2): Toxic

Cc1oc(-c2ccccc2)nc1COc1ccc(Cc2ccc(OC(C)C(=O)O)cc2)cc1 (configuration not stated)
Activity [1]: inactive
Activity (HepG2): Toxic
EC50 [2]: 100 nM
EC50 [3]: 290 nM
Activity [11]: Active
Activity [12]: Active
Activity (HT-29): 70%
Activity [13]: Active
Activity (HEK-293T): Non-Toxic
Activity [14]: Active
Activity [15]: Active
Activity [16]: Active
Activity [17]: Active
Activity [18]: Active
Activity [19]: 30%

CN(CCOc1ccc(CC2SC(=O)NC2=O)cc1)c1ccccn1 (configuration not stated) [ROSIGLITAZONE]
Kd [5]: Not Active
Activity (HT-29): 65%
Kd [8]: Not Active

CCC(CC)(c1ccc(OCc2nc(-c3ccccc3)oc2C)cc1)c1ccc(OC(C)C(=O)O)cc1 (configuration not stated)
Activity [1]: inactive
Activity (HepG2): Toxic

CCC(CC)(c1ccc(OCc2coc(-c3ccccc3)n2)cc1)c1ccc(OC(C)C(=O)O)cc1 (configuration not stated)
Activity [1]: inactive
Activity (HepG2): Toxic
